# Compounds with a hit are over-represented: about 2.3% of the library has one in this group of screens.
# TRPC4 agonist: activators of mouse TRPC4 channel, primary screen, Fluo4 calcium, HEK293 TRPC4beta/mu-opioid cells. 0.49% of 310,000 active. Fluo4 calcium fluorescence; stronger effect = higher value. B-score at 10 µM. AID 2237, 2010. Short transient receptor potential channel 4 (Mus musculus), Q9QUQ5;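 active = B-score above 5 SD of library B-scores, and initial fluorescence ratio not above library mean plus 5 SD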;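 also: positive B-score marks a calcium rise read as TRPC4 activation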
# Target sequence (Q9QUQ5 whole entry, looked up): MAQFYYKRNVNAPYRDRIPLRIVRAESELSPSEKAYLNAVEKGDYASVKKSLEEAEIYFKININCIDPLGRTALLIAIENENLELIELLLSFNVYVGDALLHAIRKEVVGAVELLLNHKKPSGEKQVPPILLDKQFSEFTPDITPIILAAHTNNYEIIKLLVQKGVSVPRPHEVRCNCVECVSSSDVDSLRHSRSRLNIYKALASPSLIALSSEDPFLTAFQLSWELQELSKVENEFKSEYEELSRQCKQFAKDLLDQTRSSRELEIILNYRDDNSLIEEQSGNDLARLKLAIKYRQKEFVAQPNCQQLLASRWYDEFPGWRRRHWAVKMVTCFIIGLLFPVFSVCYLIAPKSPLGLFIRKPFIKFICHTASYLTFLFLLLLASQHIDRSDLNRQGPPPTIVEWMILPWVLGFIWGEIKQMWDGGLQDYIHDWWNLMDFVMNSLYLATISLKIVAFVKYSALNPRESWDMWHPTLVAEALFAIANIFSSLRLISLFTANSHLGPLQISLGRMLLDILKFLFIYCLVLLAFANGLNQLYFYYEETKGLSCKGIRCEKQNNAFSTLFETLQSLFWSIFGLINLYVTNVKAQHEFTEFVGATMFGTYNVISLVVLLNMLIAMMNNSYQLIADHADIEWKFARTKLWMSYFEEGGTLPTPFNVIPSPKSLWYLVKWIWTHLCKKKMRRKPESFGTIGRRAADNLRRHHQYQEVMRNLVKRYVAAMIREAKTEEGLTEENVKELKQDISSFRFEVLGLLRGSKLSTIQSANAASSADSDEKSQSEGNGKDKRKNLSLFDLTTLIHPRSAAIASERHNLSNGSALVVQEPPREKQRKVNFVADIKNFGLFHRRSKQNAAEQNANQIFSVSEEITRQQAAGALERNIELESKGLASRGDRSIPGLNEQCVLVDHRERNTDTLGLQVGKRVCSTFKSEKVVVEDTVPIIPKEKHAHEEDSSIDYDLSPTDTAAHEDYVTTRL
#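 Assay system – TRPC4beta and mu-opioid receptor HEK293 stable cells · Measured by – Fluo4 fluorescence, kinetic · Schedule – dye loading 45 min room temperature, 110 s kinetic read · Read-out – B-scored integrated calcium fluorescence ratio · Controls – buffer and maximal DAMGO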
# TRPC6 activator: mouse TRPC6 channel activators, primary screen, cell-based, HEK293, membrane potential dye; Short transient receptor potential channel 6 (Mus musculus), Q61143; HEK293-TRPC6 membrane potential dye fluorescence; stronger effect = higher value; B-score at 10 µM; 0.13% of 310,000 active; AID 2550, 2010;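 active = B-score of the integrated fluorescence ratio above library mean plus 3 SD, and starting fluorescence ratio within library mean plus 5 SD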;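 also: higher score means more depolarization so channel activation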
# TRPC4 potent: positive allosteric modulators of TRPC4, primary screen, cell-based, mouse TRPC4beta, HEK293 mu-opioid, Fluo-4 calcium; DAMGO EC20, Fluo-4 Ca2+ flux; stronger effect = higher value; Short transient receptor potential channel 4 (Mus musculus), Q9QUQ5; 0.42% of 310,000 active; B-score at 10 µM;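 active = B-score of calcium response area above 5 SD of library B-scores, with initial fluorescence ratio within 5 SD of library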
# FID counter: compounds displacing fluorescent DNA intercalator, primary screen, artefact control for HCV NS3 helicase inhibitor project, biochemical, FID fluorescence; DNA fluorescent intercalator displacement; inhibition, % at 7.9 µM; 0.17% of 290,000 active; AID 1845, 2009; in the data active = inhibition above about 37%;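 also: higher means more ethidium bromide displaced from hairpin DNA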
# TRPC6 inh: mouse TRPC6 channel inhibitors, primary screen, cell-based, HEK293, membrane potential dye | B-score at 10 µM | AID 2553, 2010 | 1.1% of 310,000 active | Short transient receptor potential channel 6 (Mus musculus), Q61143 | ACh-evoked depolarization; stronger effect = lower value;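 active = B-score under library mean minus 3 SD, initial fluorescence not abnormally high, positive integrated signal ratio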;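 also: B-score derived from integrated fluorescence ratio over the kinetic read; more negative B-score means stronger inhibition of depolarization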
# TRPC4 inh: inhibitors of mouse TRPC4 channel, primary screen, Fluo4 calcium, HEK293 TRPC4beta/mu-opioid cells | Short transient receptor potential channel 4 (Mus musculus), Q9QUQ5 | DAMGO-evoked Fluo4 calcium flux; stronger effect = lower value | B-score at 10 µM | 0.39% of 300,000 active;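 active = B-score over 3 SD under the library average, no early fluorescence shift, positive overall ratio signal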
#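 Assay system – HEK293 line stably carrying TRPC4beta and mu-opioid receptor · Doses – single dose · Detection – Fluo4 calcium-dye fluorescence, kinetic read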
# TRPC4 spec 2: second check of whether TRPC6 inhibitors also affect mouse TRPC4; shares compounds with TRPC6 inh; 42% of 920 active; inhibition, % at 10 µM; AID 2776; HEK293 TRPC4/MOR, membrane potential dye fluorescence; channel activated by saturating DAMGO dose;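 active = compounds whose fluorescence signal differed from control wells by over 3 SD, either direction, in both duplicate plates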
# TRPC4 spec: mouse TRPC4 modulation by TRPC6 hits, confirmation, selectivity assay for TRPC6 inhibitor project, cell-based, HEK293 TRPC4/mu-opioid, membrane potential dye | shares compounds with TRPC6 inh | membrane potential fluorescence | activity change, negative = inhibition, % at 10 µM | 61% of 920 active;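 active = rise or fall in signal beyond 3 SD of buffer-only wells in both replicate plates, either sign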;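 also: integrated kinetic ratio of fluorescence range over baseline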
# HEK293 MPD ctr 2-1: nonspecific membrane potential effects, parental HEK293, confirmation, counter-screen for TRPC6 inhibitor project, cell-based, second counter screen; shares compounds with TRPC6 inh; parental HEK293 membrane potential dye fluorescence; maximal acetylcholine challenge after compound addition; signal change vs control, % at 10 µM; 31% of 920 active;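 active = membrane potential signal moving either way by over 3 SD of the maximum-effect control, in both duplicate plates, meaning non-specific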
# HEK293 MPD ctr-1: membrane potential modulation in parental HEK293, confirmation, counter-screen for TRPC6 inhibitor project, cell-based | membrane potential signal change, % at 10 µM | parental HEK293 membrane potential dye fluorescence | 60% of 920 active | shares compounds with TRPC6 inh;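 active = membrane potential signal shifting up or down by more than 3 SD of buffer-only wells, on both duplicate plates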
# HEK293 MPD ctr-2: parental HEK293 membrane potential modulation, confirmation, counter-screen for TRPC6 modulator project, cell-based. shares compounds with TRPC6 inh. membrane potential dye fluorescence. membrane potential signal change, % at 10 µM. 51% of 2,400 active. AID 488924, 2010;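 active = membrane potential signal moves up or down beyond 5 SD from buffer-only wells, on both duplicate plates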
# HEK293 MPD ctr 2-2: second counter-screen for TRPC6 modulators: effect in parental HEK293 cells; shares compounds with TRPC6 inh; membrane potential dye fluorescence; after compound, maximal acetylcholine stimulation; inhibition, % at 10 µM; 14% of 2,400 active; AID 488926;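 active = membrane potential signal drops by more than 5 SD from the mean control signal, in both duplicate plates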
# TRPC4 ctr mod: TRPC4 modulation by TRPC6 hit compounds, confirmation, selectivity assay for TRPC6 modulator project, cell-based, HEK293 TRPC4/mu-opioid, membrane potential dye, mouse; membrane potential fluorescence; 69% of 2,400 active; percent change from control (negative = decrease, positive = increase), % at 10 µM; shares compounds with TRPC6 inh;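 active = membrane potential signal moved up or down beyond 5 SD of buffer control wells, in both duplicate plates, actives on both sides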
# TRPC4/MOR inh 2: second check of whether TRPC6 modulators also affect mouse TRPC4; inhibition, % at 10 µM; AID 488928; HEK293 TRPC4/mu-opioid, membrane potential dye fluorescence; stimulated with maximal-effect DAMGO; shares compounds with TRPC6 inh; 55% of 2,400 active;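 active = drop in membrane potential signal beyond 5 SD of the control wells in both duplicate plates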;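 also: TRPC4 counter screen for TRPC6 hits run under conditions tuned for TRPC6 not TRPC4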
# TRPC6 block conf: mouse TRPC6 channel inhibitors, confirmation, HEK293 cells, membrane potential dye, duplicate | shares compounds with TRPC6 inh | AID 488960, 2010 | 43% of 3,300 active | inhibition, % at 10 µM | ACh-evoked depolarization;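 active = fluorescence ratio falls more than 5 SD below the full-stimulation control mean, in both duplicate runs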;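 also: integrated fluorescence ratio of peak minus minimum over baseline after agonist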
# TRPC6 act confirm: mouse TRPC6 channel activators, confirmation, HEK293 cells, membrane potential dye, duplicate; shares compounds with TRPC6 inh; HEK293-TRPC6 membrane potential dye fluorescence, FDSS; activation, % at 10 µM; 11% of 2,800 active;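 active = ratio signal rise beyond 5 SD above unstimulated control wells' mean, seen in both duplicate runs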
# Numbers stand for hits; . = inactive; / = no result shown.
SMILES,TRPC4 agonist,TRPC6 activator,TRPC4 potent,FID counter,TRPC6 inh,TRPC4 inh,HEK293 MPD ctr-2,HEK293 MPD ctr 2-2,TRPC4 ctr mod,TRPC4/MOR inh 2,TRPC6 block conf,TRPC6 act confirm,others
COc1ccc(-c2cnc(NCc3cc4c(cc3[N+](=O)[O-])OCO4)n2C)cc1,.,.,.,.,-5.63,.,.,.,.,43.5%,.,.,
COc1ccc(-c2csc(N(CCCN(C)C)C(=O)c3ccccc3C)n2)cc1,.,.,.,.,-8.9,.,/,/,/,/,62%,.,TRPC4 spec 2=43%;TRPC4 spec=.;HEK293 MPD ctr 2-1=.;HEK293 MPD ctr-1=.
COc1ccc(C2c3c(ncn(CCN4CCOCC4)c3=N)Oc3ccc4ccccc4c32)cc1OC (configuration not stated),.,.,.,.,-5.1,.,204%,.,34%,40%,.,/,
CCN(CC)c1ccc(C=NCCNS(=O)(=O)c2ccc(C)cc2)cc1,.,.,.,.,.,.,/,/,/,/,/,/,
O=C(CS(=O)(=O)c1cn(Cc2ccc(Cl)cc2)c2ccccc12)N1CCCC1,.,.,.,.,.,.,/,/,/,/,/,/,
O=Cc1ccc(OC(=O)/C=C/c2ccccc2)cc1,.,.,.,.,.,.,/,/,/,/,/,/,
CCN(CC)c1ccc(/C=N/Nc2nc3ccccc3[nH]2)c(O)c1,.,.,.,.,-5.9,.,.,.,-29%,71%,.,.,
CCN(CC)CCNc1nc(-n2nc(C)cc2C)nc2sc3c(c12)CC(C)(C)OC3,.,.,.,.,-6.3,.,.,.,.,40%,.,.,
CCN1CC(C)C(O)(c2ccccc2)CC1C (configuration not stated),.,.,.,.,-7.2,.,/,/,/,/,.,.,TRPC4 spec 2=.;TRPC4 spec=.;HEK293 MPD ctr 2-1=.;HEK293 MPD ctr-1=.
COc1cc(/C=C(\C#N)C(=O)NCCc2ccccc2)cc(OC)c1O,.,14,.,.,.,/,394%,.,72%,.,.,68%,
Cc1cc(N2CCN(c3ccc(F)cc3)CC2)nc2cc(O)ccc12,.,.,.,.,-6.3,.,-60%,.,-11%,36%,.,.,
CCOC(=O)CC1C(=O)NCCN1c1nc2ccc(C)cn2c(=O)c1/C=C1\SC(=S)N(CC(C)C)C1=O (configuration not stated),.,.,.,.,.,.,/,/,/,/,/,/,
O=C(CN1CCN(Cc2ccc(Cl)cc2)C1=O)NCCCN1CCOCC1,.,.,.,.,.,.,/,/,/,/,/,/,
N#C/C(C(N)=O)=c1/ccc2c(c1)N1C3=C(CCCC3)CC3CCCCC31N=2 (configuration not stated),.,.,.,.,-12.4,.,-262.5%,82.0%,-52.5%,94.0%,80.0%,.,
Cc1ccc(C(=O)Nc2cccc(C(O)c3ccccc3)c2)cc1 (configuration not stated),.,.,.,/,.,.,/,/,/,/,/,/,
O=C(Nc1cccc(Cl)c1N1CCOCC1)c1ccco1,.,.,.,.,.,.,/,/,/,/,/,/,
COc1ccc(C2=NS(=O)(=O)N(C)C(C(=O)N3CCCCC3)=C2)cc1OC,.,.,.,.,.,.,/,/,/,/,/,/,
COc1ccc(-c2csc(N(CCCN(C)C)C(=O)c3ccccc3Cl)n2)cc1,.,.,.,.,-7.9,.,/,/,/,/,59%,.,TRPC4 spec 2=37%;TRPC4 spec=.;HEK293 MPD ctr 2-1=.;HEK293 MPD ctr-1=.
CCN(CC)c1ccc(C=C2C(=O)OC(c3ccccc3)OC2=O)cc1 (configuration not stated),.,.,.,.,.,.,/,/,/,/,/,/,
Cc1ccc(S(=O)(=O)N2CCN(C(=O)c3ccccc3)CC2)cc1,.,15,.,.,-12,.,.,.,.,.,66%,98%,
COc1ccc(-c2cc(=Nc3ccc(C)cc3)c3ccccc3o2)cc1,.,.,.,.,-8.77,.,/,/,/,/,.,.,TRPC4 spec 2=.;TRPC4 spec=-11.9%;HEK293 MPD ctr 2-1=.;HEK293 MPD ctr-1=.
COc1ccc(Cc2nc3ccc(C(=O)NCCc4cccc(C)n4)cc3o2)cc1,.,.,.,.,.,.,/,/,/,/,/,/,
[O-][N+]1=c2ccc(Nc3ccccc3)cc2=NC12CCCCC2,.,.,.,.,-6.7,.,-206%,.,-29%,41%,.,.,
C/C(=N\Nc1ccc2nncn2n1)c1ccccn1,.,.,.,.,-7.4,.,/,/,/,/,84%,.,TRPC4 spec 2=71%;TRPC4 spec=-36%;HEK293 MPD ctr 2-1=.;HEK293 MPD ctr-1=-522%
O=c1c2cc(Br)ccc2nc2n1CCCCC2,.,.,.,.,-7.77,.,/,/,/,/,.,.,TRPC4 spec 2=.;TRPC4 spec=.;HEK293 MPD ctr 2-1=.;HEK293 MPD ctr-1=.
CCNC(=S)N1CCN(C(c2ccccc2)c2ccccc2)CC1,68,.,.,.,-5.2,.,.,.,66%,74%,.,.,
